Bioassay records (PubChem)
TAAR1 agonist: agonists of human TAAR1 | Q96RJ0 | CHO RD-HGA16 TAAR1, Fluo-8 calcium fluorescence; vehicle wells 0%, saturating PEA agonist 100% | activation, % at 3 µM | 0.99% of 360,000 active;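 active = activation above the mean activation of all test compounds in the run plus 3 SD, cut at about 38% in these data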
Target sequence (Q96RJ0 whole entry, looked up): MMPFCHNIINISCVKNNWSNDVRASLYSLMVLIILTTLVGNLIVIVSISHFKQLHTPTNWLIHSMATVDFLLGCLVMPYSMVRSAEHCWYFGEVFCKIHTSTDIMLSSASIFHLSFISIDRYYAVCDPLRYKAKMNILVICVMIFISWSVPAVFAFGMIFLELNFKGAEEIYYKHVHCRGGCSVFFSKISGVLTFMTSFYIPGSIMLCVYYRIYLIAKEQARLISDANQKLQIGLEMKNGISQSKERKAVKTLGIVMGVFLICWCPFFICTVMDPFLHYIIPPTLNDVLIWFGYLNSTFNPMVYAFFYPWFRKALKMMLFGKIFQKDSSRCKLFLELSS
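Repeats: no replicates (n 1) | Material: CHO-derived RD-HGA16 cells with stable Gα16 and human TAAR1 | Technique: Kinetic Fluo-8 calcium fluorescence | Schedule: 17-24 h seeding, 75 min 37 °C dye, 30 min RT | Evaluation: % activation from peak over basal fluorescence ratio, DMSO-to-PEA scaled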
V1R ag counter: counter-screen for oxytocin receptor agonists: human V1a receptor agonists; activation, % at 3 µM; CHO-V1R cells, Fluo-8 calcium fluorescence, agonist mode; 0% DMSO, 100% 3 nM vasopressin; 0.25% of 320,000 active; P37288;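 active = activation above the mean activation of all tested compounds plus 3 SD, per screening run, cut at about 20% in these data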;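 note: signal is peak over basal fluorescence ratio across a 100 second FLIPR read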
OXTR ag: activates the human oxytocin receptor; P30559; CHO-OTR cells, Fluo-8 calcium fluorescence; normalized: DMSO 0%, oxytocin 100%; activation, % at 3 µM; 0.32% of 320,000 active; AID 2435;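 active = activation above the mean of all tested compounds plus 3 SD, cutoff set per screening run, cut at about 20% in these data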;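 note: peak over basal fluorescence ratio from a 100 s FLIPR kinetic read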
Target sequence (P30559 whole entry, looked up): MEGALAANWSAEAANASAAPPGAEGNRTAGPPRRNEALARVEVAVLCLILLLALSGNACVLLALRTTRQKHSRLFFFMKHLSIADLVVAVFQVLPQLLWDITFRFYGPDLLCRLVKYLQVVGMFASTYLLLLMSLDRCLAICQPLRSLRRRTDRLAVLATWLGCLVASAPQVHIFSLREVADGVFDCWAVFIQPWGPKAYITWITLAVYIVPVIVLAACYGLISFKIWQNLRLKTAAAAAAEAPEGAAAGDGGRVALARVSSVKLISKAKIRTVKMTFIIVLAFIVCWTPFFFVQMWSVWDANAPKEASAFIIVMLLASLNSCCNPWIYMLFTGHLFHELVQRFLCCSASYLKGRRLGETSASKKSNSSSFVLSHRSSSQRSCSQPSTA
OXTR potentiate: potentiates the human oxytocin receptor response; P30559; activation, % at 3 µM; 0.061% of 320,000 active; CHO-OTR cells, Fluo-8 calcium fluorescence, potentiator mode; 0% = oxytocin EC15, 100% = EC100; AID 2445;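 active = activation above that plate's cutoff, the mean activation of tested compounds plus 3 SD, cut at about 6.6% in these data, passing the limit was not always enough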;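 note: 100% uses oxytocin at 75 nM as the full agonist control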
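test system = CHO-OTR cells, human receptor | compound = single-point 3.0 µM | schedule = 6 min compound pre-incubation at room temperature, 100 s kinetic read | signal = Fluo-8 no-wash calcium dye fluorescence, excitation 470-495 nm, emission 515-575 nm | repeats = single well per compound, singlicate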
TAAR1 antag: human TAAR1 antagonism | 1.5% of 360,000 active | inhibition, % at 3 µM | AID 624466 | CHO RD-HGA16 TAAR1, Fluo-8 calcium fluorescence, antagonist | Q96RJ0;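 active = inhibition above a per-plate cutoff, the mean inhibition of test compounds on that plate plus 3 SD, cut at about 49% in these data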;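 note: 0% = DMSO plus EC80 beta-PEA response and 100% = DMSO alone without agonist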
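Material: RD-HGA16 CHO cells with stable hTAAR1 and Gα16; Dosing: single nominal final test compound concentration of 3 µM; Schedule: seeding 17-24 h prior, 75-min 37 °C, 30-min RT dye loading; Detection: kinetic Fluo-8 calcium fluorescence measurement; Measure: % inhibition from peak post-agonist over basal fluorescence ratio; Benchmarks: vehicle and agonist controls.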
TAAR1 ag confirm: human TAAR1 agonism, confirmed; 82% of 2,400 active; activation, % at 3 µM; CHO RD-HGA16 TAAR1, Fluo-8 calcium fluorescence; scaled: DMSO 0%, maximal phenethylamine 100%; shares compounds with TAAR1 agonist;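 active = activation above a cutoff set at the run's mean compound activation plus 3 SD, cut at about 39% in these data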
Ga16 nonsel ag: nonselective agonism, TAAR1 counter-screen | shares compounds with TAAR1 agonist | CHO-Ga16 parental, Fluo-8 calcium fluorescence; normalized to maximal ATP response, DMSO zero | activation, % at 3 µM | 50% of 2,400 active;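 active = activation above the run cutoff, the mean activation over all tested wells plus 3 SD, cut at about 12% in these data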;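 note: 0% = DMSO wells and 100% = maximal ATP response on the peak over basal ratio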
TAAR1 desensitize: counter-screen for human TAAR1 agonists: agonists that desensitize TAAR1; shares compounds with TAAR1 agonist; CHO RD-HGA16 hTAAR1, Fluo-8 calcium, beta-PEA response inhibition; inhibition, % at 3 µM; 46% of 2,400 active;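 active = inhibition above the run cutoff, the mean inhibition of all test compounds plus 3 SD, cut at about 49% in these data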;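 note: beta-PEA stimulus applied at its EC80; loss of beta-PEA calcium signal after compound pretreatment read as receptor desensitization; 0% = DMSO with beta-PEA at EC80 and 100% = DMSO alone without agonist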
Ga16 antag count: nonselective Ga16 antagonism, counter-screen; shares compounds with TAAR1 agonist; CHO-Ga16 ATP-induced calcium, Fluo-8 fluorescence; inhibition, % at 3 µM; 39% of 2,400 active;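 active = inhibition above the plate's mean compound inhibition plus 3 SD, computed per plate, cut at about 22% in these data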;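 note: 0% = EC80 ATP with DMSO and 100% = DMSO wells without ATP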
* marks the source's active call; other numbers are inactive results; x = no result shown. The list is not random: actives were taken first. Their share in the collection is about 2.3%.

SMILES	TAAR1 agonist	V1R ag counter	OXTR ag	OXTR potentiate	TAAR1 antag	TAAR1 ag confirm	Ga16 nonsel ag	TAAR1 desensitize	Ga16 antag count
CCOC1=C2CN(S(=O)(=O)c3ccc(C)cc3)C(c3ccccc3)CC2N(S(=O)(=O)c2ccccc2Cl)C(c2ccccc2)C1 (centres undefined)	2	x	x	x	-3	x	x	x	x
CCOCCCNCc1ccc(OCc2ccccc2Cl)cc1	26	5	8	-3	6	x	x	x	x
Cn1cccc1/C=N/n1c(-c2ccc(Cl)cc2Cl)n[nH]c1=S	62*	21*	26*	-23	29	53*	26*	26	24*
O=c1c2ccccc2nnn1Cc1nnc(-c2ccccc2Br)o1	67*	19	16	-11	-1	115*	80*	22	1
Cc1cccn2c(=O)c(/C=N/O)c(N3CCOCC3)nc12	10	1	-1	-21	1	x	x	x	x
Cc1cc(C)nc(Nc2nc(C(N)Cc3ccc(Cl)cc3)cs2)n1 (centres undefined)	63*	x	x	x	50*	45*	27*	31	33*
COc1ccc([N+](=O)[O-])cc1NC(=O)C(C)OC(=O)CC1CCCC1 (centres undefined)	6	0	-2	-3	-12	x	x	x	x
CC1CCCCC1NC(=O)CSc1nnc(-c2ccco2)n1N (centres undefined)	73*	x	x	x	24	15	3	-5	3
O=C(Nc1nc2ccsc2c(=O)s1)c1ccco1	1	-1	-1	4	-4	x	x	x	x
COC(=O)c1c(NC(=O)COC(=O)c2ccc(NC(=O)CC#N)cc2)sc2c1CCCCC2	0	1	0	0	-31	x	x	x	x
O=C(NCCC1=CCCCC1)C1CCN(S(=O)(=O)c2ccccc2)CC1	0	1	0	-3	13	x	x	x	x
O=C(COC(=O)c1ccc([N+](=O)[O-])s1)c1ccc[nH]1	3	3	1	-5	20	x	x	x	x
c1ccc(CCNC2=NCCS2)cc1	50*	0	2	3	3	75*	1	28	8
Fc1c(F)c(C(F)(F)F)c(F)c(F)c1N/N=C\c1cccs1	92*	0	7	-9	75*	70*	86*	71*	80*
COc1ccc(NC(=O)c2cc(F)cc(F)c2)cc1S(=O)(=O)N1CCCCC1	3	2	0	-6	-11	x	x	x	x
C/C(=N\NC(=O)Cn1nc(C)c([N+](=O)[O-])c1C)c1ccc(Cl)s1	1	-2	1	-8	-16	x	x	x	x
COc1cc(OC)cc(C(=O)NC(=S)NNC(=O)Cc2cccs2)c1	80*	1	1	1	16	56*	37*	28	16
Cc1onc(C(=O)Nc2sc3c(c2C#N)CCCC3)c1[N+](=O)[O-]	3	3	3	-2	-18	x	x	x	x
CCc1ccc(N2CN(CCc3ccccc3)CNC2=S)cc1	95*	0	0	-8	59*	83*	2	68*	0
COC(=O)c1sccc1NC(=O)c1cc(-c2cc(C)ccc2C)nc2ccccc12	6	0	0	-6	16	x	x	x	x
CCCN1C(=O)S/C(=C\c2ccc(N3CCOCC3)o2)C1=O	56*	7	2	4	40	60*	53*	45	44*
CC(=O)Oc1ccc2nc(-c3ccc(Br)o3)oc(=O)c2c1	6	1	0	-4	-17	x	x	x	x
Cc1ccccc1C(=O)N1CCN(c2ccc(NC(=O)c3cccc(OC(C)C)c3)cc2)CC1	3	1	0	-6	-22	x	x	x	x
O=C(Nc1cccnc1)c1ccc(-c2cc(Cl)ccc2Cl)o1	73*	0	1	-3	15	40*	43*	40	19
COc1ccc(-c2cc(C(=O)N3CCCC3)c3ccccc3n2)cc1	7	3	0	-1	16	x	x	x	x
SMILES	TAAR1 agonist	V1R ag counter	OXTR ag	OXTR potentiate	TAAR1 antag	TAAR1 ag confirm	Ga16 nonsel ag	TAAR1 desensitize	Ga16 antag count
CCOC(=O)NC(NCCc1ccccc1)(C(F)(F)F)C(F)(F)F	87*	0	-1	0	87*	98*	15*	87*	-8
OC(c1cc(-c2ccc(C(F)(F)F)cc2)nc(C(F)(F)F)c1)C1CCCCN1 (centres undefined)	82*	26*	23*	-13	48	82*	62*	69*	70*
CCN1CNC(=S)N(c2cccc(C)c2)C1	2	1	-1	-4	-7	x	x	x	x
CCOc1ccc(-c2c(C(=O)N/N=C(\C)c3ccco3)nnn2-c2nonc2N)cc1	115*	23*	26*	-19	1	101*	67*	18	9
O=S(=O)(Nc1ccc(S(=O)(=O)Nc2cccc3ccccc23)cc1)c1ccccc1	41*	6	5	-21	12	40*	11	24	16
CCN(CC)C(=O)c1ccc(CS(=O)(=O)Cc2ccccc2)cc1	0	x	x	x	-4	x	x	x	x
CC(C)c1ccc(CNc2ccc([N+](=O)[O-])cn2)cc1	8	-1	-2	-8	48	x	x	x	x
CCCCn1c(N)c(N(CC(C)C)C(=O)C2CCN(S(=O)(=O)c3ccc(F)cc3)CC2)c(=O)[nH]c1=O	1	x	x	x	-12	x	x	x	x
Cc1ccc(NC(=O)N2CCc3ccccc3C2)c(C)c1	92*	1	-1	-2	43	66*	3	20	12
CC(Nc1ccnc2cc(Cl)ccc12)c1ccc(S(N)(=O)=O)cc1 (centres undefined)	53*	1	0	-6	-2	69*	0	51*	-2
COc1ccc(CC(N)c2csc(NC(=O)c3ccc(F)cc3)n2)cc1 (centres undefined)	21	x	x	x	34	x	x	x	x
